Here are results for nine molecules from article PMC9305408 (Chemmedchem, 2022).

Converted amounts (≈) assume the structure as drawn.

What all share (type): cell-based
In assay [1] the test system is Staphylococcus aureus ATCC 29213. The assay can be described thus: MIC, broth microdilution. The settings on record: ATCC29213, 24 h, read-out: minimum inhibitory concentration (MIC). Summed up:
(§1)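 Run by broth microdilution in Mueller-Hinton broth. A 10 mg/mL test sample was added to the first well and serially diluted 1:2 across 12 wells. Bacteria were added to about 10⁶ CFU/mL final, and plates were incubated at 37 °C for 24 h. Resazurin was then added for 2 h at 37 °C, and reduction from blue to pink scored growth. MIC was determined in triplicate.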
(In general: Broth dilution looks for growth in wells or tubes with falling amounts of substance.)

Assay [2] concerns Bacillus subtilis ATCC 3366. The assay is described as follows: MIC, broth microdilution. The settings on record: ATCC3366, 24 h, read-out: minimum inhibitory concentration (MIC). In short, it runs like this: as §1
Assay [3] has as its system Pseudomonas aeruginosa ATCC 27853. The assay can be described thus: MIC, broth microdilution. The settings on record: ATCC27853, 24 h, read-out: minimum inhibitory concentration (MIC). Summed up: as §1
Assay [4] relates to Aspergillus niger. The assay is described as follows: MIC, broth microdilution. Conditions: 48 h, read-out: minimum inhibitory concentration (MIC). In short, it runs like this: (§2)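 Twofold serial dilutions of test compound in Mueller-Hinton broth were run across 12 wells, starting from 10 mg/mL in the first well. Fungal suspension was added at about 10⁶ CFU/mL final, then plates were incubated at 28 °C for 48 h. Resazurin was added for 2 h at 37 °C, with blue-to-pink reduction scored as growth. MIC was determined in triplicate.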

Assay [5] relates to Escherichia coli ATCC 25922. The assay can be described thus: MIC, broth microdilution. The settings on record: ATCC25922, 24 h, read-out: minimum inhibitory concentration (MIC). In short, it runs like this:
as §1

Assay [6] deals with Candida albicans. The assay is described as follows: MIC, broth microdilution. Conditions: 48 h, read-out: minimum inhibitory concentration (MIC). Summed up:
as §2

For assay [7], the system named is Candida albicans. The assay can be described thus: Agar disc diffusion. Conditions: 6 mm discs, 6 μl of 10 mg/mL. Background: In agar diffusion tests the substance spreads into inoculated agar from a disc or well.
In assay [8] the test system is Aspergillus niger. The assay is described as follows: Agar disc diffusion. The settings on record: 6 mm discs, 6 μl of 10 mg/mL.
The test system of assay [9] is Bacillus subtilis ATCC 3366. The assay can be described thus: Agar disc diffusion. Conditions: ATCC3366, read-out: diameter of the inhibition zone. Summed up:
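Agar plates (30 ml medium) were each spread with 100 μl fresh culture of one organism. Sterile 6 mm paper discs were loaded with 6 μl of 10 mg/mL test sample. Plates were sealed against evaporation and incubated at 37 °C for 24 h. Inhibition zone diameter was measured in mm, averaged over three independent determinations.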

Take `C#CCn1c(=O)cc(C(=O)N[C@@H](C)C(=O)OC)c2ccccc21` [Compound 2 a, Methyl (S)‐2‐[2‐oxo‐1‐(prop‐2‐yn‐1‐yl)‐1,2‐dihydroquinoline‐4‐carbox amido]propanoate]: the MIC was determined as 2500 µg/mL (≈ 8000 µM) in assay [1]; 5000 µg/mL (≈ 16000 µM) in assay [2]; 620 µg/mL (≈ 1990 µM) in [3]; 10000 µg/mL (≈ 32000 µM) with Aspergillus niger [4]; 620 µg/mL (≈ 1990 µM) in [5].
For `C#CCn1c(=O)cc(C(=O)N[C@@H](C)C(=O)OC)c2cc(Br)ccc21` [Compound 2 b, Methyl (S)‐6‐bromo‐2‐[2‐oxo‐1‐(prop‐2‐yn‐1‐yl)‐1,2‐dihydroquinoline‐4‐carboxamido]propanoate], the MIC in the assay on Candida albicans [6] came out at 10000 µg/mL (≈ 25600 µM); in [1] it was 2500 µg/mL (≈ 6390 µM); in assay [2], 2500 µg/mL (≈ 6390 µM); in assay [3], 2500 µg/mL (≈ 6390 µM); in assay [5], 620 µg/mL (≈ 1580 µM).
Take `CCCCCn1cc(Cn2c(=O)cc(C(=O)N[C@@H](C)C(=O)OC)c3ccccc32)nn1` [Compound 3a1, Methyl (S)‐2‐{2‐oxo‐1‐[(1‐pentyl‐1H‐1,2,3‐triazol‐4‐yl)methyl]‐1,2‐dihydroquinoline‐4‐carboxamido}propanoate]: the MIC in [1] stood at 1250 µg/mL (≈ 2940 µM); in assay [2] it was 310 µg/mL (≈ 729 µM); in assay [3], 2500 µg/mL (≈ 5880 µM); in assay [5] it was 78 µg/mL (≈ 183 µM). The “diameter of the inhibition zone” value in the assay with Candida albicans [7] and in the assay with Aspergillus niger [8] was “did not show any antifungal activity” in each case.
As for `COC(=O)[C@H](C)NC(=O)c1cc(=O)n(Cc2cn(Cc3ccccc3)nn2)c2ccccc12` [Compound 3a2, Methyl (S)‐2‐{2‐oxo‐1‐[(1‐benzyl‐1H‐1,2,3‐triazol‐4‐yl)methyl]‐1,2‐dihydroquinoline‐4‐carboxamido}propanoate], the MIC amounted to 10000 µg/mL (≈ 22400 µM) in the assay with Candida albicans [6]; 2500 µg/mL (≈ 5610 µM) in assay [1]; 2500 µg/mL (≈ 5610 µM) in assay [2]; 2500 µg/mL (≈ 5610 µM) in assay [3]; 310 µg/mL (≈ 696 µM) in assay [5].
Turning to `COC(=O)[C@H](C)NC(=O)c1cc(=O)n(Cc2cn(Cc3ccccc3C)nn2)c2ccccc12` [Compound 3a3, Methyl (S)‐2‐{2‐oxo‐1‐[(1‐(2‐methylbenzyl)‐1H‐1,2,3‐triazol‐4‐yl)methyl]‐1,2‐dihydroquinoline‐4‐carboxamido}propanoate], the MIC with Candida albicans [6] is 10000 µg/mL (≈ 21800 µM); in [1] it was 1250 µg/mL (≈ 2720 µM); in assay [2], 2500 µg/mL (≈ 5440 µM); in [3] it was 1250 µg/mL (≈ 2720 µM); in [5] it was 39 µg/mL (≈ 84.9 µM).
In the case of `COC(=O)[C@H](C)NC(=O)c1cc(=O)n(Cc2cn(Cc3ccccc3Br)nn2)c2ccccc12` [Compound 3a4, Methyl (S)‐2‐{2‐oxo‐1‐[(1‐(2‐bromobenzyl)‐1H‐1,2,3‐triazol‐4‐yl)methyl]‐1,2‐dihydroquinoline‐4‐carboxamido}propanoate], the MIC is 310 µg/mL (≈ 591 µM) in assay [1], 78 µg/mL (≈ 149 µM) in [2], 2500 µg/mL (≈ 4770 µM) in [3] and 2500 µg/mL (≈ 4770 µM) in assay [5]. Besides, the “diameter of the inhibition zone” value with Candida albicans [7] and in the assay with Aspergillus niger [8] was “did not show any antifungal activity” throughout. Also, the zone of inhibition at 10000 µg/mL in [9] came out at 18 mm.
On to `COC(=O)C(NC(=O)c1ccccc1)n1cc(Cn2c(=O)cc(C(=O)N[C@@H](C)C(=O)OC)c3ccccc32)nn1` (stereo partly drawn) [Compound 3a5, Methyl (S)‐2‐{2‐oxo‐1‐[(1‐(1‐benzamido‐2‐methoxy‐2‐oxoethyl)‐1H‐1,2,3‐triazol‐4‐yl)methyl]‐1,2‐dihydroquinoline‐4‐carboxamido}propanoate], for which the MIC worked out at 5000 µg/mL (≈ 9150 µM) with Candida albicans [6]; 39 µg/mL (≈ 71.4 µM) in assay [1]; 310 µg/mL (≈ 567 µM) in assay [2]; 78 µg/mL (≈ 143 µM) in assay [3]; 10000 µg/mL (≈ 18300 µM) with Aspergillus niger [4]; 19.5 µg/mL (≈ 35.7 µM) in [5].
Consider `COC(=O)[C@H](C)NC(=O)c1cc(=O)n(Cc2cn(Cc3ccccc3C)nn2)c2ccc(Br)cc12` [Compound 3b3, Methyl (S)‐6‐bromo‐2‐{2‐oxo‐1‐[(1‐(2‐methylbenzyl)‐1H‐1,2,3‐triazol‐4‐yl)methyl]‐1,2‐dihydroquinoline‐4‐carboxamido}propanoate], for which the MIC in [1] came to 2500 µg/mL (≈ 4640 µM); in [2] it was 310 µg/mL (≈ 576 µM); in assay [3], 620 µg/mL (≈ 1150 µM); in assay [5] it was 620 µg/mL (≈ 1150 µM). Moreover, the “diameter of the inhibition zone” value in the assay with Candida albicans [7] and with Aspergillus niger [8] was “did not show any antifungal activity” throughout.
`COC(=O)[C@H](C)NC(=O)c1cc(=O)n(Cc2cn(Cc3ccccc3Br)nn2)c2ccc(Br)cc12` [Compound 3b4, Methyl (S)‐6‐bromo‐2‐{2‐oxo‐1‐[(1‐(2‐bromobenzyl)‐1H‐1,2,3‐triazol‐4‐yl)methyl]‐1,2‐dihydroquinoline‐4‐carboxamido}propanoate]: the MIC stood at 2500 µg/mL (≈ 4140 µM) in assay [1], 9.75 µg/mL (≈ 16.2 µM) in [2], 1250 µg/mL (≈ 2070 µM) in assay [3] and 310 µg/mL (≈ 514 µM) in assay [5]. The “diameter of the inhibition zone” value with Candida albicans [7] and with Aspergillus niger [8] was “did not show any antifungal activity” throughout.

By zone of inhibition is commonly meant the extent of the growth-free halo in a diffusion test.
